Assay results reported in PubChem BioAssay AID720508 (The Scripps Research Institute Molecular Screening Center, 2013).
The whole screen tested about 370,000 compounds, of which about 500 (0.14%) were called active. The list comes from a sample in which actives are over-represented; it also holds similar structures and randomly drawn compounds. Unmarked numbers belong to inactive results.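 How the source made its calls: active means inhibition above the mean of compounds falling within the control limits plus 3 SD of them (cut at about 14% in these data); inactive means the rest.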

These compounds were tested against Fibrinogen beta chain (Homo sapiens) (UniProt P02675) (assay: small molecules displacing Tn7 from DD(E) complex – biochemical, fluorescence polarization, human fibrin, Tn7 probe, primary screen (AID 720508;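 further: 0% = plate median of compound wells and 100% = 10 µM Aha-Tn7 peptide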)). Conditions: FP displacement of FITC-Tn7 peptide from fibrin DD(E); at 8.3 µM; stronger effect = higher value; 0% = median of compound wells per plate.
Sequence of Fibrinogen beta chain (Homo sapiens) (P02675 whole entry, looked up): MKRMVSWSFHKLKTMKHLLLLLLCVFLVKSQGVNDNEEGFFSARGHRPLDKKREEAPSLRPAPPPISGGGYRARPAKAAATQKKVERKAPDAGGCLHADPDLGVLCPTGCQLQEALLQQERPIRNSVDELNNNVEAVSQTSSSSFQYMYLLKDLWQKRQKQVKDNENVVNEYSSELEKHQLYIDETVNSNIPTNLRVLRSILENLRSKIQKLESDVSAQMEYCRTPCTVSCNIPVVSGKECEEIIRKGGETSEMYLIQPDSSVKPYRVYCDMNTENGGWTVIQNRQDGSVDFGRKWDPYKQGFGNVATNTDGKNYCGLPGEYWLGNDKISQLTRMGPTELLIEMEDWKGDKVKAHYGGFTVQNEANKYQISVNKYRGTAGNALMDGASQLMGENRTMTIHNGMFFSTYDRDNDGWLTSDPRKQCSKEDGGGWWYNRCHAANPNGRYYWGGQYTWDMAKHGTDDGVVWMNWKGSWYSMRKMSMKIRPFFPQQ
How it was run: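 Also added: labelled Tn7 tracer, 0.1 µM; Assay system: human fibrin DD(E) protein; Amount: 2 µM fibrin DD(E); Schedule: 10 min compound pre-incubation, 3 h probe incubation at room temperature; Repeats: one replicate per compound; Read-out basis: percent inhibition; Measured by: fluorescence polarization of the labelled Tn7 tracer.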

First: O=C(NCc1ccco1)C1CCCN1S(=O)(=O)c1ccccc1C(F)(F)F (stereo not drawn)
Second: OCC1(Cc2ccccc2C(F)(F)F)CCN(Cc2ccncc2)CC1
The inhibition of the first is higher: -1.12% for the first, -3.68% for the second.

Going from `COc1ccc(NC2CC(=O)N(C)C2=O)cc1` (stereo not drawn) to `CCC(c1ccc(NC(=O)OC(C)(C)C)cc1)c1cc(OC)cc(OC)c1` (stereo not drawn), the inhibition falls from 0.3% to -0.44%.

Going from `CCC1CCCCN1C(=S)Nc1ccc(SC(F)F)cc1` (stereo not drawn) to `COc1cc(C(=S)NC2CCCCC2)ccc1O`, the inhibition falls from 5.34% to 2.78%.

Compared with `C[N+]1(CCNC(=O)/C=N/O)CCCCC1`, `CC(=O)CC(CC(=O)NC1CCCCC1)c1ccccc1` (stereo not drawn) is higher in inhibition: 1.46% for the first, 4.93% for the second.

Going from `COc1ccc(C)cc1NC(=S)N1CCOCC1` to `Cc1ccc(C)c(NS(=O)(=O)c2c(C)[nH]c(C)c2C(=O)N2CCCCC2)c1`, the inhibition falls from -0.49% to -9.23%.

First: COC(=O)[C@]12CCCCC=C1N(Cc1ccc(Cl)cc1Cl)C(=O)[C@H](CC(=O)NCc1cccc3ccccc13)C2
Second: COC(=O)[C@]12CCCCC=C1N(Cc1ccco1)C(=O)[C@H](CC(=O)NCC1CCCCC1)C2
The inhibition of the first is lower: -3.23% for the first, 6.36% for the second.

Going from `Cn1c(=O)cc(OCCCC(=O)N2CCN(c3ccccn3)CC2)c2ccccc21` to `Cn1c(=O)[nH]c(=O)c2c1nc(CN1CCN(c3ccccc3F)CC1)n2CCc1ccccc1`, the inhibition rises from 2.1% to 6.89%.

Going from `OCCn1c(-c2ccccc2)csc1=Nc1ccccc1` to `NNC(=O)CNC(c1ccccc1)c1cc(Cl)ccc1NC(=O)c1ccccc1` (stereo not drawn), the inhibition falls from 5.44% to 2.82%.

Going from `C=CCOc1cccc(C2C(C(=O)c3ccc(C)o3)=C(O)C(=O)N2CCN2CCOCC2)c1` (stereo not drawn) to `C=CCOc1c2ccc(C(=O)N(CC)c3ccc(OC)cc3)cc2nn1C`, the inhibition rises from 0.33% to 1.93%.

First: Cc1cc(C)n2c(Nc3c(C)cccc3C)c(CCc3ccccc3)nc2n1
Second: COc1cccc(NC(=O)CN(C)CC(=O)c2c(N)n(Cc3ccccc3)c(=O)n(C)c2=O)c1
The inhibition of the first is higher: 10.1% for the first, -1.38% for the second.

First: O=S(=O)(c1ccc(-c2ccno2)s1)N1CCCCC1
Second: N#CCCN1CCN(S(=O)(=O)c2ccc(S(=O)(=O)N3CCCC3)cc2)CC1
The inhibition of the first is lower: -8.93% for the first, 3.06% for the second.

Compared with `O=[N+]([O-])/C=C/c1ccc2c(ccn2Cc2ccccc2)c1`, `CCOC(=O)C1(S(=O)(=O)c2ccc(Cl)cc2)CCN(Cc2ccccc2)CC1` is higher in inhibition: 0.19% for the first, 7.42% for the second.

Compared with `O=S(=O)(NCC1CCCO1)c1cnc(Cl)c(Cl)c1` (stereo not drawn), `Cc1ccc(S(=O)(=O)N2CCC(C(=O)NCCC3=CCCCC3)CC2)cc1C` is lower in inhibition: 0.79% for the first, 0.25% for the second.

Compared with `O=C(COC(=O)c1ccc(N2CCCC2=O)cc1)c1ccc(OC(F)F)cc1`, `CCOC(=O)c1ccc(NC(=O)c2ccc(NC(=O)C3CCCO3)cc2)cc1` (stereo not drawn) is higher in inhibition: -9.52% for the first, 8.18% for the second.

Compared with `COc1cc(OC)cc(C(=O)NNC(=O)CNC(=O)c2ccc(Br)o2)c1`, `COc1cc(OC)cc(C(=O)NCC(=O)OCc2csc(-c3ccccc3)n2)c1` is lower in inhibition: 3.03% for the first, 1.99% for the second.

First: CC(C)c1nnc(NC(=O)CCC(=O)N2CCN(c3cccc(Cl)c3)CC2)s1
Second: O=C(CCNS(=O)(=O)c1cccs1)N1CCN(c2ccc(F)cc2)CC1
The inhibition of the first is lower: 3.33% for the first, 3.48% for the second.

Going from `CN1CCc2ccccc2C1Cc1ccccc1NC(=O)c1sc2ccccc2c1Cl` (stereo not drawn) to `Cc1ccc(-n2c(SCC(=O)Nc3cccc4ccccc34)nnc2-c2ccccn2)cc1`, the inhibition rises from -2.71% to 1.64%.

First: O=C(Nc1ccc2c(c1)OCO2)c1sc2cc(Cl)ccc2c1Cl
Second: Cc1cc(Cl)ccc1C(=O)C1CCCN(C(=O)c2ccc3c(c2)OCO3)C1 (stereo not drawn)
The inhibition of the first is higher: 6.59% for the first, -13.3% for the second.

Going from `O=C(COC(=O)c1ccccc1NC(=O)c1ccco1)Nc1ccc2c(c1)OC(F)(F)O2` to `CCOC(=O)c1ccc(NC(=O)c2c(NCc3ccccc3)[nH]c(=O)[nH]c2=O)cc1`, the inhibition rises from -0.79% to 1.03%.

Going from `N#Cc1cccc(CSc2ncnc(N)n2)c1` to `N#Cc1cccc(CN2CCC(=O)N(CCO)CC2)c1`, the inhibition rises from -4.53% to 7.16%.

Going from `CCOc1ccc(NC(=O)CCS(=O)(=O)c2ccc3c(c2)CCCN3C(=O)CC)cc1` to `COc1ccc(OCCCC(=O)Nc2cccc(S(=O)(=O)N3CCCCCC3)c2)cc1`, the inhibition rises from -5.9% to 6.07%.

First: COc1ccccc1-c1sc2ccccc2c1C#CC1(O)CCCCC1
Second: Nc1nc(Br)c2ccccc2c1-c1ccc(F)cc1
The inhibition of the first is higher: 1.77% for the first, -1.53% for the second.

Going from `C[C@H](CO)N1C[C@H](C)[C@@H](CN(C)S(=O)(=O)c2ccc(F)cc2)Oc2ccc(NC(=O)CCC(F)(F)F)cc2C1=O` to `Cc1ccc(NS(=O)(=O)c2ccc3c(c2)NC(=O)CO3)cc1`, the inhibition rises from -0.61% to 2.86%.

Compared with `COc1ccc(NC(=O)CN(C)C(=O)c2cccc(S(=O)(=O)N3CCN(c4ccccc4)CC3)c2)cc1`, `COc1ccc(-n2c(SCC(=O)Nc3ccccc3-c3ccccc3)nnc2-c2cccnc2)cc1` is higher in inhibition: -8.03% for the first, 6.88% for the second.

Going from `CCCc1nc2c3ccccc3ccn2c1Cc1ccccc1C(F)(F)F` to `N#Cc1nc(Cc2cccc3ccccc23)oc1NCc1ccc2c(c1)OCO2`, the inhibition falls from 6.59% to 4.95%.

Compared with `O=C(/C=C/c1ccc([N+](=O)[O-])cc1)NCCSCc1ccco1`, `CC(Oc1ccccc1)C(=O)Nc1oc(-c2ccco2)c(-c2ccco2)c1C#N` (stereo not drawn) is higher in inhibition: 1.56% for the first, 2.07% for the second.

Compared with `C=CCn1c(SCC(=O)c2c(N)n(C)c(=O)n(C)c2=O)nc2sc(CC)cc2c1=O`, `CC(C)[C@@H](C(=O)OCC(=O)c1ccc2c(c1)NC(=O)CO2)N1C(=O)c2ccccc2C1=O` is lower in inhibition: 3.02% for the first, -6.7% for the second.

Going from `CC1(C)CC(=O)c2sc(N)nc2C1` to `COc1ccc(Br)c2c1C(=O)CC2`, the inhibition falls from -0.75% to -5.83%.

Going from `Cc1cc(C)cc(N(CCC#N)C(=O)CN2C(=O)NC3(CCCC3)C2=O)c1` to `CC12CCC(C(=O)N(CCC#N)CCC#N)(CC1=O)C2(C)C` (stereo not drawn), the inhibition rises from -4.5% to 1.78%.

First: N#CCSc1ccccc1NC(=O)CN1C(=O)NC(CCc2ccccc2)C1=O (stereo not drawn)
Second: COC(=O)c1sccc1NC(=O)CSc1ccccc1NS(=O)(=O)c1cc(Cl)ccc1Cl
The inhibition of the first is lower: -8.31% for the first, 0.88% for the second.

Compared with `O=C(CCN1C(=O)c2ccncc2C1=O)Nc1cc(F)ccc1F`, `CCc1nc2c(OCc3ccc(F)c(F)c3)cccn2c1N(C)C(=O)c1ccco1` is higher in inhibition: 6.34% for the first, 7.1% for the second.

Going from `Oc1ccccc1-c1cc(-c2ccc(Cl)cc2)n[nH]1` to `COc1ccc(-n2c(SCC(=O)Nc3sc4c(c3C#N)CCCC4)nnc2-c2ccc(O)cc2)cc1`, the inhibition falls from -0.94% to -4.29%.

Going from `CC(C)CCN1CCN=C1N(C)C` to `CC(Sc1ccc(S(=O)(=O)N2CCN(C)CC2)cn1)C(=O)NC1CCCC(C)C1C` (stereo not drawn), the inhibition rises from -8.21% to 4.47%.

Compared with `OC(c1nc2ccc(F)cc2[nH]1)C(O)c1nc2ccc(F)cc2[nH]1` (stereo not drawn), `COc1cc2nc(CN(C)Cc3ccc(F)cc3)[nH]c(=O)c2cc1OC` is lower in inhibition: -4.03% for the first, -5.44% for the second.

Going from `CCOC(=O)N1CCC(=NNC(N)=O)CC1` to `CCCC(=O)N1CCC(CCC(=O)NC2CC2)CC1`, the inhibition falls from 0.3% to -7.44%.

Going from `CCOC(=O)C=Cc1ccc(C(=O)OCC)[nH]1` to `CCCCOC(=O)NCN1C(=O)C2C3C=CC(C3)C2C1=O` (stereo not drawn), the inhibition rises from -0.66% to 12.4%.

First: COc1cc(C(=O)NN(CCC#N)C2=NS(=O)(=O)c3ccccc32)cc(OC)c1OC
Second: CCC(C)N1CC(=O)N2Cc3[nH]c4ccccc4c3C[C@H]2C1=O (stereo partly drawn)
The inhibition of the first is lower: -4.12% for the first, -0.72% for the second.

First: O=C(c1ccc(OC2CCN(C(=O)c3cccnc3)CC2)cc1)N1CCCCCC1
Second: O=C(Nc1cccc(C(=O)NC2CC2)c1)c1ccc(F)c(S(=O)(=O)N2CCOCC2)c1
The inhibition of the first is lower: 3.65% for the first, 6.51% for the second.

Compared with `O=C(Cn1cnc2c(nnn2Cc2ccc(F)cc2)c1=O)NCc1ccc2c(c1)OCO2`, `CC(C)[C@H](NC(=O)N1CCn2c1nc1ccccc12)C(=O)NCc1ccc2c(c1)OCO2` is higher in inhibition: -1.63% for the first, 1.52% for the second.

Compared with `CN(C)S(=O)(=O)c1ccc(N/C=C(\[N+](=O)[O-])S(=O)(=O)c2ccccc2)cc1`, `CCC(=O)Nc1cccc(C2=NOC3(C2)C[C@@H](C(N)=O)N(C(=O)c2cc([N+](=O)[O-])cc([N+](=O)[O-])c2C)C3)c1` (stereo partly drawn) is lower in inhibition: -0.82% for the first, -4.25% for the second.

Compared with `Cc1cc(C)c2cc(CN(Cc3cccs3)Cc3nnnn3CC3CCCO3)c(=O)[nH]c2c1` (stereo not drawn), `Cc1ccc(OCc2nc(C#N)c(N3CCCC3)o2)cc1` is higher in inhibition: -1.42% for the first, 0.61% for the second.

`O=S1(=O)c2c(cccc2N2CC[C@H](O)C2)O[C@@H]2CCN1C2` showed an inhibition of 4.53%.

For `COc1cc(C(=S)N2CCOCC2)ccc1O`, the inhibition was 14.7% (active).
For `COc1ccc(-c2nc(CCNC(=O)c3ccc(Br)o3)cs2)cc1`, the inhibition was 16.8% (active).
In the case of `O=C(Nc1ccon1)c1sc2ccccc2c1Cl`, the inhibition is reported as 15.2% (active).
In the case of `O=C(CSc1nnc(-c2ccccn2)n1-c1ccc(Cl)cc1)Nc1ccccc1-c1ccccc1`, the inhibition is reported as 14% (active).
In the case of `C#CCNc1ccc(C(=O)OCC)cc1`, the inhibition is reported as 26.2% (active).
For `Cc1nnc2n1N=C(c1ccc3c(c1)NC(=O)CO3)CS2`, the inhibition was 15.4% (active).
With `CN1C(=O)c2cccc3c(N)ccc(c23)C1=O` the inhibition was 24.4% (active).
In the case of `Cc1nn(C)cc1N1C(=O)c2cccc3c(N)ccc(c23)C1=O`, the inhibition is reported as 28.7% (active).
With `CC(C)(C)c1cc(CN2CCN(CCC#N)CC2)cc(C(C)(C)C)c1O` the inhibition was 13.8% (active).
In the case of `CCOc1ccc(Nc2oc(Cc3ccccc3)nc2C#N)cc1`, the inhibition is reported as 14.8% (active).
